Active and inactive are the calls of the source. The rule behind the calls is not given here.
What was measured:
Type in all cases: functional
Klebsiella pneumoniae [1] = test: Bactericidal activity against Klebsiella pneumoniae after 24 hrs
Pseudomonas aeruginosa [2] = test: Antibacterial activity against Pseudomonas aeruginosa assessed as growth inhibition at 25 ug/well after 24 hrs by agar well diffusion method; settings: for zone of inhibition at 25 µg/disc: read-out: DIZ
Procedure, shortened: (§1)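 Agar well diffusion on […] swabbed with a 24 h broth culture. Samples were dissolved in DMSO and loaded at three per-well amounts into 6 mm wells. Incubation was 37 °C for 24 h, then inhibition zone diameter was read in mm. DMSO served as the negative control. Runs were in duplicate and averaged.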

Klebsiella pneumoniae [3] = test: Antibacterial activity against Klebsiella pneumoniae assessed as growth inhibition at 100 ug/well after 24 hrs by agar well diffusion method; settings: for zone of inhibition at 100 µg/disc: read-out: DIZ; procedure, shortened: as §1
Bacillus subtilis [4] = test: Bactericidal activity against Bacillus subtilis after 24 hrs
Staphylococcus aureus [5] = test: Antibacterial activity against Staphylococcus aureus assessed as growth inhibition at 50 ug/well after 24 hrs by agar well diffusion method; settings: for zone of inhibition at 50 µg/disc: read-out: DIZ; procedure, shortened: as §1
Bacillus subtilis [6] = test: Antibacterial activity against Bacillus subtilis assessed as growth inhibition after 24 hrs by broth dilution method
Procedure, shortened: (§2)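 Tube broth dilution with fresh nutrient broth as diluent and a 24 h old bacterial culture. Compound dilutions were added to the tubes, which were incubated at 37 °C for 24 h. Solvent control without sample was run in parallel. MIC was the lowest concentration showing no visible turbidity.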

Klebsiella pneumoniae [7] = test: Antibacterial activity against Klebsiella pneumoniae assessed as growth inhibition after 24 hrs by broth dilution method; procedure, shortened: as §2
Klebsiella pneumoniae [8] = test: Antibacterial activity against Klebsiella pneumoniae assessed as growth inhibition at 25 ug/well after 24 hrs by agar well diffusion method; settings: for zone of inhibition at 25 µg/disc: read-out: DIZ; procedure, shortened: as §1
Penicillium chrysogenum [9] = test: Antifungal activity against Penicillium chrysogenum assessed as growth inhibition after 48 hrs by broth dilution method
Procedure, shortened: (§3)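 Tube broth dilution with nutrient broth as diluent. Compound dilutions were added to fungal cultures and incubated at 28 °C for 48 h. A solvent control without sample was included. MIC was the lowest concentration with no visible growth or turbidity.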

Aspergillus niger [10] = test: Antifungal activity against Aspergillus niger assessed as inhibition of spore germination at 50 ug/well after 48 hrs by agar well diffusion method; settings: for zone of inhibition at 50 µg/disc: read-out: DIZ
Procedure, shortened: (§4)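 Well diffusion using 6 mm bored wells loaded with DMSO solutions at three per-well amounts, with a DMSO negative control. Plates were held at 28 °C for 48 h, then zone of inhibition diameter was measured in mm. Runs were in duplicate and averaged.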

Pseudomonas aeruginosa [11] = test: Antibacterial activity against Pseudomonas aeruginosa assessed as growth inhibition at 100 ug/well after 24 hrs by agar well diffusion method; settings: for zone of inhibition at 100 µg/disc: read-out: DIZ; procedure, shortened: as §1
Staphylococcus aureus [12] = test: Bactericidal activity against Staphylococcus aureus after 24 hrs
Staphylococcus aureus [13] = test: Antibacterial activity against Staphylococcus aureus assessed as growth inhibition after 24 hrs by broth dilution method; procedure, shortened: as §2
Staphylococcus aureus [14] = test: Antibacterial activity against Staphylococcus aureus assessed as growth inhibition at 100 ug/well after 24 hrs by agar well diffusion method; settings: for zone of inhibition at 100 µg/disc: read-out: DIZ; procedure, shortened: as §1
Pseudomonas aeruginosa [15] = test: Bactericidal activity against Pseudomonas aeruginosa after 24 hrs
Aspergillus niger [16] = test: Antifungal activity against Aspergillus niger assessed as growth inhibition after 48 hrs by broth dilution method; procedure, shortened: as §3
Pseudomonas aeruginosa [17] = test: Antibacterial activity against Pseudomonas aeruginosa assessed as growth inhibition after 24 hrs by broth dilution method; procedure, shortened: as §2
Penicillium chrysogenum [18] = test: Fungicidal activity against Penicillium chrysogenum after 48 hrs
Bacillus subtilis [19] = test: Antibacterial activity against Bacillus subtilis assessed as growth inhibition at 25 ug/well after 24 hrs by agar well diffusion method; settings: for zone of inhibition at 25 µg/disc: read-out: DIZ; procedure, shortened: as §1
Pseudomonas aeruginosa [20] = test: Antibacterial activity against Pseudomonas aeruginosa assessed as growth inhibition at 50 ug/well after 24 hrs by agar well diffusion method; settings: for zone of inhibition at 50 µg/disc: read-out: DIZ; procedure, shortened: as §1
Staphylococcus aureus [21] = test: Antibacterial activity against Staphylococcus aureus assessed as growth inhibition at 25 ug/well after 24 hrs by agar well diffusion method; settings: for zone of inhibition at 25 µg/disc: read-out: DIZ; procedure, shortened: as §1
Bacillus subtilis [22] = test: Antibacterial activity against Bacillus subtilis assessed as growth inhibition at 50 ug/well after 24 hrs by agar well diffusion method; settings: for zone of inhibition at 50 µg/disc: read-out: DIZ; procedure, shortened: as §1
Aspergillus niger [23] = test: Antifungal activity against Aspergillus niger assessed as inhibition of spore germination at 25 ug/well after 48 hrs by agar well diffusion method; settings: for zone of inhibition at 25 µg/disc: read-out: DIZ; procedure, shortened: as §4
Aspergillus niger [24] = test: Fungicidal activity against Aspergillus niger after 48 hrs
Klebsiella pneumoniae [25] = test: Antibacterial activity against Klebsiella pneumoniae assessed as growth inhibition at 50 ug/well after 24 hrs by agar well diffusion method; settings: for zone of inhibition at 50 µg/disc: read-out: DIZ; procedure, shortened: as §1
Bacillus subtilis [26] = test: Antibacterial activity against Bacillus subtilis assessed as growth inhibition at 100 ug/well after 24 hrs by agar well diffusion method; settings: for zone of inhibition at 100 µg/disc: read-out: DIZ; procedure, shortened: as §1
Staphylococcus aureus [27] = test: Ratio of MBC to MIC for Staphylococcus aureus
Aspergillus niger [28] = test: Ratio of MFC to MIC for Aspergillus niger

MIC (Bacillus subtilis [6]) | MIC (Klebsiella pneumoniae [7]) | MIC (Penicillium chrysogenum [9]) | MIC (Staphylococcus aureus [13]) | MIC (Aspergillus niger [16]) | MIC (Pseudomonas aeruginosa [17]) | Compound | zone of inhibition at 25 µg/disc (Pseudomonas aeruginosa [2]) | zone of inhibition at 100 µg/disc (Klebsiella pneumoniae [3]) | zone of inhibition at 50 µg/disc (Staphylococcus aureus [5]) | zone of inhibition at 25 µg/disc (Klebsiella pneumoniae [8]) | zone of inhibition at 50 µg/disc (Aspergillus niger [10]) | zone of inhibition at 100 µg/disc (Pseudomonas aeruginosa [11]) | zone of inhibition at 100 µg/disc (Staphylococcus aureus [14]) | zone of inhibition at 25 µg/disc (Bacillus subtilis [19]) | zone of inhibition at 50 µg/disc (Pseudomonas aeruginosa [20]) | zone of inhibition at 25 µg/disc (Staphylococcus aureus [21]) | zone of inhibition at 50 µg/disc (Bacillus subtilis [22]) | zone of inhibition at 25 µg/disc (Aspergillus niger [23]) | zone of inhibition at 50 µg/disc (Klebsiella pneumoniae [25]) | zone of inhibition at 100 µg/disc (Bacillus subtilis [26]) | other results
50 µg | 50 µg | 25 µg | 12.5 µg | 12.5 µg | 50 µg | c1ccc(-c2c[nH]c(Nc3cc(-c4ccccc4)n(-c4nc(-c5ccccc5)cs4)n3)n2)cc1 | 15 mm | 33 mm | 28 mm | 28 mm | 34 mm | 20 mm | 30 mm | 24 mm | 17 mm | 27 mm | 26 mm | 32 mm | 29 mm | 27 mm | MBC (Klebsiella pneumoniae [1]): >200 µg; MBC (Bacillus subtilis [4]): 200 µg; MBC (Staphylococcus aureus [12]): 50 µg; MBC (Pseudomonas aeruginosa [15]): >200 µg; MFC (Penicillium chrysogenum [18]): 100 µg; MFC (Aspergillus niger [24]): 100 µg
25 µg | 25 µg | 50 µg | 6.25 µg | 12.5 µg | 50 µg | Clc1ccc(-c2csc(Nc3cc(-c4ccc(Cl)cc4)n(-c4nc(-c5ccc(Cl)cc5)cs4)n3)n2)cc1 | 20 mm | 41 mm | 36 mm | 35 mm | 31 mm | 25 mm | 38 mm | 29 mm | 22 mm | 34 mm | 32 mm | 29 mm | 37 mm | 35 mm | MBC (Klebsiella pneumoniae [1]): 100 µg; MBC (Bacillus subtilis [4]): 100 µg; MBC (Staphylococcus aureus [12]): 12.5 µg; Ratio (Staphylococcus aureus [27]): 2; MBC (Pseudomonas aeruginosa [15]): 200 µg; MFC (Penicillium chrysogenum [18]): 200 µg; MFC (Aspergillus niger [24]): 100 µg
50 µg | 50 µg | 25 µg | 6.25 µg | 6.25 µg | 50 µg | Clc1ccc(-c2c[nH]c(Nc3cc(-c4ccc(Cl)cc4)n(-c4nc(-c5ccc(Cl)cc5)cs4)n3)n2)cc1 | 18 mm | 38 mm | 33 mm | 32 mm | 36 mm | 23 mm | 35 mm | 27 mm | 19 mm | 32 mm | 29 mm | 33 mm | 34 mm | 30 mm | MBC (Klebsiella pneumoniae [1]): 200 µg; MBC (Bacillus subtilis [4]): 200 µg; MBC (Staphylococcus aureus [12]): 12.5 µg; Ratio (Staphylococcus aureus [27]): 2; MBC (Pseudomonas aeruginosa [15]): 200 µg; Ratio (Aspergillus niger [28]): 2; MFC (Penicillium chrysogenum [18]): 100 µg; MFC (Aspergillus niger [24]): 12.5 µg
50 µg | 50 µg | 50 µg | 12.5 µg | 25 µg | 50 µg | c1ccc(-c2csc(Nc3cc(-c4ccccc4)n(-c4nc(-c5ccccc5)cs4)n3)n2)cc1 | 17 mm | 35 mm | 31 mm | 30 mm | 28 mm | 21 mm | 32 mm | 25 mm | 18 mm | 29 mm | 26 mm | 25 mm | 32 mm | 28 mm | MBC (Klebsiella pneumoniae [1]): >200 µg; MBC (Bacillus subtilis [4]): 200 µg; MBC (Staphylococcus aureus [12]): 50 µg; MBC (Pseudomonas aeruginosa [15]): >200 µg; MFC (Penicillium chrysogenum [18]): 200 µg; MFC (Aspergillus niger [24]): 100 µg
 |  |  |  |  |  | Cc1ccc(-c2c[nH]c(NC3=NN(C(N)=S)[C@@H](c4ccc(C)cc4)C3)n2)cc1 |  |  |  |  |  |  |  |  |  |  |  |  |  |  | growth inhibition (GI) (Pseudomonas aeruginosa [2]): inactive; growth inhibition (GI) (Klebsiella pneumoniae [3]): inactive; growth inhibition (GI) (Staphylococcus aureus [5]): inactive; growth inhibition (GI) (Klebsiella pneumoniae [8]): inactive; zone of inhibition (Aspergillus niger [10]): inactive; growth inhibition (GI) (Pseudomonas aeruginosa [11]): inactive; growth inhibition (GI) (Staphylococcus aureus [14]): inactive; growth inhibition (GI) (Bacillus subtilis [19]): inactive; growth inhibition (GI) (Pseudomonas aeruginosa [20]): inactive; growth inhibition (GI) (Staphylococcus aureus [21]): inactive; growth inhibition (GI) (Bacillus subtilis [22]): inactive; growth inhibition (GI) (Aspergillus niger [23]): inactive; growth inhibition (GI) (Klebsiella pneumoniae [25]): inactive; growth inhibition (GI) (Bacillus subtilis [26]): inactive
 |  |  |  |  |  | Cc1ccc(-c2coc(Nc3cc(-c4ccc(C)cc4)n(C(N)=S)n3)n2)cc1 |  | 8 mm |  |  | 6 mm |  | 6 mm |  |  |  | 7 mm |  | 7 mm | 8 mm | growth inhibition (GI) (Pseudomonas aeruginosa [2]): inactive; growth inhibition (GI) (Staphylococcus aureus [5]): inactive; growth inhibition (GI) (Klebsiella pneumoniae [8]): inactive; growth inhibition (GI) (Pseudomonas aeruginosa [11]): inactive; growth inhibition (GI) (Bacillus subtilis [19]): inactive; growth inhibition (GI) (Pseudomonas aeruginosa [20]): inactive; growth inhibition (GI) (Staphylococcus aureus [21]): inactive; growth inhibition (GI) (Aspergillus niger [23]): inactive
 |  |  |  |  |  | NC(=S)n1nc(Nc2nc(-c3ccccc3)co2)cc1-c1ccccc1 |  | 12 mm | 8 mm | 7 mm | 9 mm |  | 10 mm | 7 mm |  | 6 mm | 9 mm | 8 mm | 9 mm | 11 mm | growth inhibition (GI) (Pseudomonas aeruginosa [2]): inactive; growth inhibition (GI) (Pseudomonas aeruginosa [11]): inactive; growth inhibition (GI) (Pseudomonas aeruginosa [20]): inactive

Compound | MIC (Bacillus subtilis [6]) | MIC (Klebsiella pneumoniae [7]) | MIC (Penicillium chrysogenum [9]) | MIC (Staphylococcus aureus [13]) | MIC (Aspergillus niger [16]) | MIC (Pseudomonas aeruginosa [17]) | zone of inhibition at 25 µg/disc (Pseudomonas aeruginosa [2]) | zone of inhibition at 100 µg/disc (Klebsiella pneumoniae [3]) | zone of inhibition at 50 µg/disc (Staphylococcus aureus [5]) | zone of inhibition at 25 µg/disc (Klebsiella pneumoniae [8]) | zone of inhibition at 50 µg/disc (Aspergillus niger [10]) | zone of inhibition at 100 µg/disc (Pseudomonas aeruginosa [11]) | zone of inhibition at 100 µg/disc (Staphylococcus aureus [14]) | zone of inhibition at 25 µg/disc (Bacillus subtilis [19]) | zone of inhibition at 50 µg/disc (Pseudomonas aeruginosa [20]) | zone of inhibition at 25 µg/disc (Staphylococcus aureus [21]) | zone of inhibition at 50 µg/disc (Bacillus subtilis [22]) | zone of inhibition at 25 µg/disc (Aspergillus niger [23]) | zone of inhibition at 50 µg/disc (Klebsiella pneumoniae [25]) | zone of inhibition at 100 µg/disc (Bacillus subtilis [26]) | other results
O=C(N[C@H](CO)[C@H](O)c1ccc([N+](=O)[O-])cc1)C(Cl)Cl [CHLORAMPHENICOL] | 6.25 µg | 12.5 µg |  | 6.25 µg |  | 6.25 µg | 25 mm | 42 mm | 33 mm | 38 mm | 33 mm | 30 mm | 35 mm | 32 mm | 27 mm | 30 mm | 34 mm | 31 mm | 40 mm | 38 mm | 
CC(=O)N1CCN(c2ccc(OCC3COC(Cn4ccnc4)(c4ccc(Cl)cc4Cl)O3)cc2)CC1 (centres undefined) [KETOCONAZOLE] |  |  | 12.5 µg |  | 6.25 µg |  |  |  |  |  |  |  |  |  |  |  |  |  |  |  | 

— ChEMBL document CHEMBL3286292, “Synthesis and antimicrobial activity of amine linked bis- and tris-heterocycles” (2014)
